# Laboratory results taken from ChEMBL document CHEMBL4513216, “Probing the Open Global Health Chemical Diversity Library for Multistage-Active Starting Points for Next-Generation Antimalarials” (ACS Infect Dis, 2020).
# Test: Toxicity liver stage against HepG2, at 10uM
# Assay type: cell-based
# Set-up: test concentration 10 uM, cell line HepG2-A16-CD81EGFP
# Details: human, HepG2-A16-CD81EGFP cells; read-out: INHIBITION
# Outline: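 Uninfected HepG2-A16-CD81EGFP cells, 3 × 10^3 per well, 1536-well, plated on prespotted compound at 10 μM final, parasite-free screening media added to match infected plates; puromycin 10 μM positive, DMSO 0.5% negative; run in parallel with 48 h PbLuc assay at 37 °C, 5% CO2; viability by CellTiter-Glo luminescence, normalized to controls.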
row,Structure (SMILES),cytotoxicity at 10 µM
1,O=C(COc1ccc(-n2cccn2)nn1)N1CCCC1,1.43%
2,Cc1nsc(C(=O)NCCc2ccccc2)n1,4.28%
3,O=C1CCCN1Cc1noc(-c2ccc(Cl)cc2)n1,5.56%
4,CC(C)c1nn(CC(=O)N2CCCCC2)c(=O)c2c1cnn2C(C)(C)C,-13.2%
5,O=C(c1cn(-c2cc(N3CCSCC3)ncn2)cn1)N1CCSCC1,-17.3%
6,CC(c1nc(-c2ccccc2)no1)N1CC(n2cccn2)C1 (stereo unspecified),1.62%
7,c1nc2onc(C3CC3)c2cc1-c1nnc(C2CC2)o1,8.03%
8,Cn1ccnc1CN1CCCC1CCc1ccccc1 (stereo unspecified),13.8%
9,CCCN(Cc1ccccc1O)S(=O)(=O)C(C)CC (stereo unspecified),9.02%
10,CCc1nnsc1C(=O)NCc1c(C)nn(CCOC)c1C,-8.8%
11,CS(=O)(=O)NC1CCN(C(=O)c2ccc(Br)cc2)C1 (stereo unspecified),4.94%
12,O=C(c1cccnc1-n1cncn1)N1CCN(c2ccccc2)CC1,4.06%
13,Cc1cc(NC(=O)NCC(c2ccsc2)N(C)C)n(C)n1 (stereo unspecified),-5.33%
14,CCC(=O)Nc1ccc(C(C)NC(=O)COC)cc1 (stereo unspecified),-145%
15,CC(C)NC(=O)c1nnn(-c2ccccc2)c1C1CC1,2.2%
16,Cc1cc(CNc2ccc3nc(C4CC4)sc3c2)no1,0.981%
17,N#Cc1cnc(NCCCN2C(=O)COc3ccccc32)c(Cl)c1,-3.64%
18,CC1CCC(NS(=O)(=O)CC(=O)Nc2ccc(N3CCCC3)cn2)CC1 (stereo unspecified),1.54%
19,CN(CCCc1cc(-c2ccc(F)cc2)n(C)n1)CC(N)=O,-8.71%
20,CS(=O)(=O)CCOCCNc1ccc2ccc(F)cc2n1,3.55%
21,O=C(COc1cccc2c1CCC2=O)NCCSc1ccccc1,-1.22%
22,O=C(N[C@H]1CN2CCC1CC2)c1cc(Cn2cnc3ccccc32)[nH]n1,-4.26%
23,Nc1nc(CCNc2ncnc3c2CCN(C(=O)C2CC2)C3)cs1,-6.68%

row,Structure (SMILES),cytotoxicity at 10 µM
1,Cc1nc(C(C)C)sc1C(=O)NCCSc1nccn1C,-1.7%
2,O=C(c1cncc(N2CCC3(CCCNC3)C2)n1)N1CCCC1 (stereo unspecified),-4.15%
3,CCCc1nnc(NC2CCN(C3CCSCC3)CC2)o1,-1.38%
4,COc1cccnc1-c1ccc(F)c2c1OC(CN)C2 (stereo unspecified),1.74%
5,CCN1CCc2[nH]cnc2C12CCN(c1ccc(Cl)cn1)CC2,6%
6,CCSCCC(=O)NCc1cc2n(n1)CCN(C(=O)N(C)C)C2,-5.38%
7,COc1ccccc1Oc1ncccc1CNC(=O)[C@@H](N)CCO,-17.5%
8,NC(=O)Cn1cc(NC(=O)N2CCN(c3ccccc3)CC2)cn1,-8.45%
9,CCN1CCOC(CNCc2csc(C)n2)C1 (stereo unspecified),-5.13%
10,NC(=O)Cn1cc(NC(=O)NCCN2CCc3ccccc3C2)cn1,-9.52%
11,CNc1cc2c(nn1)CCN(C(=O)c1cc(C)no1)C2,-15.8%
12,O=C(Cc1ccc2c(c1)CCC2)N1CCCC(n2cccn2)C1 (stereo unspecified),-7.81%
13,Cc1ccc(C(=O)N2CCc3c(CNc4ncccn4)cncc3C2)o1,9.21%
14,Cc1ncnc2c1CCN(Cc1ccccn1)CC2,-10.4%
15,CCn1ncc2c1C(COC)CN(Cc1cccnc1)C2 (stereo unspecified),0.588%
16,O=C(c1cnccn1)N1CCCC2(CCN(Cc3ccsc3)CC2)C1,1.55%
17,O=C(c1cccc(F)c1)N1C[C@H]2CN(Cc3ccccn3)C[C@H]2C1,-1.92%
18,O=C(c1ccc[nH]1)N1CC[C@@H](OCC2CC2)[C@@H]1Cc1cccnc1,0.878%
19,CN1CC[C@H]2OCC[C@@]2(C(=O)NCCc2ccccn2)C1,1.82%
20,COCCN1CCC2(CC1)CCN(Cc1ccccn1)CC2,-3.54%
21,Cc1ccc(C(=O)N2C[C@@H]3CCN(C(C)C)C[C@@H]3C2)cn1,-6.54%
22,COc1ccc(-n2cc3[nH]c(=O)n(Cc4cccc(F)c4)n3c2=O)cc1,14.8%
23,CSc1nc(N)cc(N2C[C@H]3CC[C@@H](C2)N(CC2CC2)C3=O)n1,0.291%
